13 compounds from ChEMBL document CHEMBL5143598, “Cytotoxic Sesquiterpenoids from Ammoides atlantica Aerial Parts” (J Nat Prod, 2022) can be followed below.

For one data set, the system named is MCF7. Put plainly: Antiproliferative activity against human MCF7 cells assessed as reduction in cell viability measured after 48 hrs by colorimetric based MTT assay. It is filed as functional. As to conditions: MCF7, 48 h. In general terms: Tetrazolium assays rely on reduction of a dye to a coloured formazan, in cell work by metabolically active cells.
A short description of data set [1]: Antiproliferative activity against human HaCaT cells assessed as reduction in cell viability measured after 48 hrs by colorimetric based MTT assay.
The subject of a further data set is A-375. Description: Antiproliferative activity against human A-375 cells assessed as reduction in cell viability measured after 48 hrs by colorimetric based MTT assay. The data set is classed as functional. As to conditions: A-375, 48 h.
Data set [2] relates to A549. Put plainly: Antiproliferative activity against human A549 cells assessed as reduction in cell viability measured after 48 hrs by colorimetric based MTT assay. The settings on record: A549, 48 h. It is filed as functional.
In data set [3] the test system is Jurkat. Put plainly: Antiproliferative activity against human Jurkat cells assessed as reduction in cell viability measured after 48 hrs by colorimetric based MTT assay. The data set is classed as functional. In outline: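 Jurkat leukemia cells kept in RPMI with 10% FBS, 2 mM L-glutamine and penicillin/streptomycin at 37 °C, 5% CO2. Plated at 3.5 × 10^3 cells/well and left 24 h, then given fresh medium alone or with serial dilutions (40, 20, 10, 5 μM) for 48 h. Staurosporine 0.2 μM served as positive control. MTT added for 3 h, formazan dissolved in DMF/SDS solution at pH 4.5, OD read at 620 nm. Viability calculated as % of DMSO control. IC50 taken as the concentration giving 50% growth inhibition versus control.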

Data set [4] concerns A549. Put plainly: Induction of apoptosis in human A549 cells assessed as increase accumulation of hypodiploid nuclei cells at 5 to 40 uM measured after 24 hrs by PI staining based flow cytometry analysis. It is filed as functional, cell-based. As to conditions: dose 5-40 µM. The essentials: (§1)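 A549, Jurkat or HaCaT cells plated at 3 × 10^4 cells/well, left 24 h, then exposed to 40, 20, 10 or 5 μM for 24 h. Staurosporine 0.2 μM served as positive control. Cells washed in PBS and stained 30 min at 4 °C in the dark with PI in 0.1% Triton X-100/0.1% sodium citrate. Analysed by flow cytometry with debris excluded by forward scatter and DNA on a log scale. Read-out is % hypodiploid nuclei. Three independent experiments in triplicate, mean ± SEM, Mann–Whitney U test.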

Data set [5] has as its system Jurkat. Put plainly: Induction of apoptosis in human Jurkat cells assessed as increase accumulation of hypodiploid nuclei cells measured after 24 hrs by PI staining based flow cytometry analysis. As to conditions: dose 5-40 µM, DDE = dose-dependent effect. It is filed as functional, cell-based. In outline: as §1
A general note: In flow cytometry, cells or beads pass a laser one at a time.

Data set [6] relates to HaCaT. Put plainly: Induction of apoptosis in human HaCaT cells assessed as increase accumulation of hypodiploid nuclei cells measured after 24 hrs by PI staining based flow cytometry analysis. The data set is classed as functional, cell-based. As to conditions: dose 5-40 µM, DDE = dose-dependent effect. The essentials:
as §1

The subject of data set [7] is A549. Description: Induction of apoptosis in human A549 cells assessed as increase accumulation of hypodiploid nuclei cells measured after 24 hrs by PI staining based flow cytometry analysis. It is filed as functional, cell-based. The settings on record: dose 5-40 µM, DDE = dose-dependent effect. The essentials: as §1
The test system of data set [8] is Jurkat. Description: Induction of cell cycle arrest in human Jurkat cells assessed as accumulation at S phase measured after 24 hrs by PI staining based flow cytometry analysis. The data set is classed as functional. The settings on record: dose 5-40 µM, DDE = dose-dependent effect. The essentials:
(§2)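 HaCaT or Jurkat cells plated at 3 × 10^4 cells/well, left 24 h, then treated with 40, 20, 10 or 5 μM for 24 h. Staurosporine 0.2 μM served as positive control. DNA stained with PI and 10 000 events per sample acquired by flow cytometry. Percentages of cells in G0/G1, S and G2/M were derived from the DNA profiles. Three independent experiments in triplicate, mean ± SEM, Mann–Whitney U test.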

In data set [9] the test system is HaCaT. Description: Induction of apoptosis in human HaCaT cells assessed as increase accumulation of hypodiploid nuclei cells at 5 to 40 uM measured after 24 hrs by PI staining based flow cytometry analysis. It is filed as functional, cell-based. The settings on record: dose 5-40 µM. The essentials: as §1
Data set [10] has as its system HaCaT. Description: Induction of cell cycle arrest in human HaCaT cells assessed as accumulation at G2 phase at 40 uM measured after 24 hrs by PI staining based flow cytometry analysis. The data set is classed as functional. In outline: as §2

The source made the active and inactive calls. The calls are words filed in the database; no cut-off is given here. Bounds are passed on as bounds.

Consider `C=C1[C@@H]2[C@@H](OC(C)=O)/C(=C(\CO)C(=O)O)CC[C@@]2(C)[C@H](O)C[C@@H]1O`, for which the IC50 with MCF7, with A-375, in the data set on A549 [2] and in the data set on Jurkat [3] was > 10 µM throughout. In addition, the IC50 (in general, the concentration needed to halve the response being measured) at 48 h in data set [1] is > 10 µM.
In the case of `C=C1C(=O)O[C@@H]2C1C[C@@H](OC(C)=O)[C@@](C)(O)[C@@]13O[C@@H]1[C@@H]1O[C@]1(C)[C@H]23` (stereo not given in full), the IC50 was 9.6 µM with MCF7, 3.7 µM with A-375, > 10 µM in the data set with A549 [2] and 5 µM with Jurkat [3]. Also, the result with A549 [4], in the data set with HaCaT [9] and in the data set on HaCaT [10] was Active. Further, the Activity entry in the data set with Jurkat [5], in the data set with HaCaT [6], with A549 [7] and in the data set on Jurkat [8] was “Dde” each time. Moreover, the IC50 at 48 h in data set [1] was 1.6 µM.
Regarding `C=C1C(=O)O[C@H](C2=C(C)[C@@H](O)CC2=O)[C@@H]1CCC(C)=O`, the IC50 was > 10 µM with MCF7, > 10 µM in the data set on A-375, 8.9 µM with A549 [2] and 7.7 µM in the data set with Jurkat [3]. For the same compound, the result with A549 [4], in the data set on HaCaT [9] and with HaCaT [10] was Active. Further, the Activity entry in the data set with Jurkat [5], in the data set with HaCaT [6], with A549 [7] and in the data set on Jurkat [8] was “Dde” throughout. The IC50 at 48 h in data set [1] came to 2.9 µM.
On to `C=C(C)[C@@H](O)CC[C@@H](C)C1C[C@H](O)C(C)=C[C@@H]1O` (relative stereo), for which the IC50 in the data set with MCF7, with A-375, in the data set on A549 [2] and in the data set on Jurkat [3] was > 10 µM throughout. Also, the IC50 at 48 h in data set [1] is > 10 µM.
Turning to `C=C1C(=O)O[C@@H]2C1C[C@@H](OC(C)=O)[C@](C)(O)[C@@]13C=C[C@@](C)(OO1)C23` (stereo not given in full), the IC50 in the data set on MCF7 is > 10 µM; in the data set on A-375, > 10 µM; in the data set with A549 [2], 4.1 µM; in the data set with Jurkat [3], 4.7 µM. The IC50 at 48 h in data set [1] amounted to 1.7 µM.
For the compound `C=C1C(=O)O[C@H]([C@H]2C(=O)C=C[C@]2(C)O)[C@@H]1CCC(C)=O`, the IC50 with MCF7, in the data set on A-375, in the data set on A549 [2] and with Jurkat [3] was > 10 µM throughout. In addition, the IC50 at 48 h in [1] is > 10 µM.
With `CN[C@@H]1C[C@H]2O[C@@](C)([C@@H]1OC)n1c3ccccc3c3c4c(c5c6ccccc6n2c5c31)C(=O)NC4` [STAUROSPORINE], the IC50 with Jurkat [3] was determined as 3.2 µM.
For `CC(C)(O)/C=C/[C@H]1OC(=O)C[C@]1(C)O` (relative stereo), the IC50 in the data set on MCF7, with A-375, in the data set with A549 [2] and with Jurkat [3] was > 10 µM throughout. Besides, the IC50 at 48 h in data set [1] was > 10 µM.
Turning to `C=C1[C@@H]2[C@H]3OC(=O)C(COC(C)=O)=C3CC[C@@]2(C)[C@H](O)C[C@@H]1O`, the IC50 in the data set with MCF7, in the data set on A-375, with A549 [2] and in the data set with Jurkat [3] was > 10 µM in each case. In [1], the IC50 at 48 h was > 10 µM.
With `C[C@H]1CC[C@]23O[C@]12C[C@H](C(C)(C)O)CC[C@@]3(C)O` (relative stereo), the IC50 in the data set on MCF7, with A-375, in the data set on A549 [2] and in the data set with Jurkat [3] was > 10 µM in each case. The IC50 at 48 h in data set [1] is > 10 µM.
`C=C1C(=O)O[C@@H]2[C@H]1C[C@@H](OC(C)=O)[C@@](C)(O)[C@]13O[C@H]1[C@@H](Cl)[C@](C)(O)[C@H]23`: the IC50 in the data set on MCF7, in the data set on A-375, in the data set on A549 [2] and in the data set on Jurkat [3] was > 10 µM throughout. Moreover, the IC50 at 48 h in data set [1] came out at 3.5 µM.
`CC(=O)O[C@@H]1CC(C)=C2C(=O)C=C(C)[C@@H]2[C@@H](O)[C@H]1C(C)C(=O)O` (relative stereo): the IC50 in the data set with MCF7, in the data set on A-375, in the data set on A549 [2] and with Jurkat [3] was > 10 µM each time. Moreover, the IC50 at 48 h in data set [1] is > 10 µM.
With `C=C1C(=O)O[C@H]2[C@H]1C[C@H](OC(C)=O)[C@](C)(O)[C@@]1(O)[C@@H](O)[C@H]3O[C@@]3(C)[C@H]21` (relative stereo), the IC50 in the data set with MCF7, in the data set on A-375, with A549 [2] and in the data set on Jurkat [3] was > 10 µM in each case. For the same compound, the IC50 at 48 h in data set [1] is > 10 µM.
